# Bim-Mcl-1 – inhibitors of Bim peptide binding to Mcl-1, primary screen, biochemical, bead-based flow cytometry, multiplex | Induced myeloid leukemia cell differentiation protein Mcl-1 (Homo sapiens), Q07820 | Bim peptide-Mcl-1 binding | inhibition, % at 10 µM | hit rate 0.1% among 190,000 | AID 1009, 2008; in the data active means inhibition above about 40%;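 further: 0% = no compound tracer wells and 100% = peptide blocker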
# Mcl1 Bid PPI – Mcl-1/Bid binding inhibitors, primary screen, biochemical, TR-FRET, 1536-well | AID 1021, 2008 | inhibition, % at 21.7 µM | TR-FRET Mcl-1/Bid-Dy647 peptide binding | hit rate 0.97% among 220,000 | Induced myeloid leukemia cell differentiation protein Mcl-1 (Homo sapiens), Q07820;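 active means compounds that cut the binding signal by more than half at the single screening dose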;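 further: His-tagged Mcl-1 with europium anti-His antibody binding Bid BH3 peptide; 0% = Mcl-1 plus peptide wells and 100% = peptide-only wells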
# Biofilm kill mix – clotrimazole potentiators killing C. albicans biofilm, primary screen, 4-compound mixtures; hit rate 0.02% among 120,000; inhibition, % at 7.6 µM; AID 1242, 2008; C. albicans biofilm persisters + clotrimazole, fluorescence viability; primary screen in compound mixtures of four per well;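 further: compounds exposed to preformed 24 h biofilms for 48 h; 0% = untreated biofilm control and 100% = clotrimazole plus chlorhexidine kill blank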
#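 System: C. albicans CAF4-2 wild-type biofilms; Medium: RPMI/MOPS medium, pH 7.0; Reagent: Clotrimazole, 50 µg/mL; Times: biofilm formation 24 h, compound exposure 48 h, 37 °C; Detection: 2-h Alamar Blue fluorescence, 535/590 nm excitation/emission; Evaluation: percent inhibition of biofilm viability.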
# 14-3-3 Bad inh – inhibitors of 14-3-3 zeta/Bad binding, primary screen, biochemical, TR-FRET, bovine 14-3-3 zeta | 14-3-3 protein zeta/delta (Bos taurus), P63103 | TR-FRET 14-3-3zeta/Dy647-pBad peptide displacement, 1 h | inhibition, % at 21.7 µM | hit rate 0.71% among 220,000 | AID 781, 2007;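 active means inhibition above about 70%, limit read from the data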;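 further: 0% = full 14-3-3 plus peptide FRET controls and 100% = background without 14-3-3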
# Mcl1-Noxa inh – Mcl-1/Noxa binding inhibitors, primary screen, biochemical, TR-FRET, 1536-well. Induced myeloid leukemia cell differentiation protein Mcl-1 (Homo sapiens), Q07820. TR-FRET Mcl-1/Noxa peptide binding, 2 h. inhibition, % at 21.7 µM. hit rate 1.5% among 220,000;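 active means compounds that cut the protein-peptide binding signal by more than 50% relative to plate controls in a single-dose test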;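 further: His-tagged Mcl-1 with rhodamine Noxa BH3 peptide and terbium anti-His antibody; 0% = Mcl-1 plus Noxa peptide wells and 100% = peptide-only wells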
# Hck-Nef inh – inhibitors of Nef-activated human Hck kinase, primary screen, biochemical, Z-Lyte FRET, 384-well, Hck-YEEI; Tyrosine-protein kinase HCK (Homo sapiens), P08631; Recombinant Hck-YEEI plus Nef, Z-Lyte FRET kinase assay; inhibition, % at 20 µM; hit rate 0.68% among 220,000; AID 463187, 2010;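 active means Hck-Nef kinase inhibition above about 50%, limit read from the data; inactive means inhibition below that limit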;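 further: 0% = DMSO with Hck plus Nef and 100% = Hck alone without Nef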
# Target sequence (P08631 whole entry, looked up): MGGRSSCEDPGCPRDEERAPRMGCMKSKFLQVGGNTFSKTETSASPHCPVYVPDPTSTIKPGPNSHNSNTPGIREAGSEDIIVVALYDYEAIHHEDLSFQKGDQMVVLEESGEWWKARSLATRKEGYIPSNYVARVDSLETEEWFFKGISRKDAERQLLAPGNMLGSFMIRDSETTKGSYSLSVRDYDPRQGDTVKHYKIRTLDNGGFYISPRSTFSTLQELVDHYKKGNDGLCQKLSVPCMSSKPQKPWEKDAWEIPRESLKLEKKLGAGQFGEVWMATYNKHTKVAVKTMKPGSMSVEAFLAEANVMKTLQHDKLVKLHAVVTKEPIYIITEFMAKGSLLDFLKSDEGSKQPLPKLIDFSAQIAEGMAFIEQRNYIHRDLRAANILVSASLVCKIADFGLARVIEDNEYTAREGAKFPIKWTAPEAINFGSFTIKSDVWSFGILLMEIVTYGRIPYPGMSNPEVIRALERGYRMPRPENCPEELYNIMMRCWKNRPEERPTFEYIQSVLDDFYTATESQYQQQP
# Hck-Nef confirm – retest of Hck:Nef kinase inhibitor hits, confirmation, biochemical, Z-Lyte FRET, 384-well, p-Tyr peptide counterscreen; hit rate 28% among 1,300; calls only at 10 µM; AID 463188, 2010; shares compounds with Hck-Nef inh; Recombinant Hck-YEEI:Nef, Z-Lyte FRET kinase assay;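 active means average inhibition of at least 50%, with Z-scores no higher than 3 in both the phospho-tyrosine peptide and fluorescence counterscreens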
# Starred values were filed as active, the others as inactive; i = inactive; . = no result given; + = active, no number; [ ] = remark or other dose. The list is not random: actives were taken first. Their share in the collection is about 3.2%.
SMILES,Bim-Mcl-1,Mcl1 Bid PPI,Biofilm kill mix,14-3-3 Bad inh,Mcl1-Noxa inh,Hck-Nef inh,Hck-Nef confirm
CCn1c(SCC(=O)Nc2ccc(-c3nc4ccc(C)cc4s3)cc2)nnc1-c1ccccc1,-5,66*,22,91*[fluorescence artefact?],66*,62*,+
Cc1ccc(S(=O)(=O)N2CCC(=O)N(C(COCc3cccc(C)c3)Cc3ccccc3)CC2)cc1 (stereo not drawn),-2,-8,1,7,-5,-7,.
COc1cccc(Nc2ccccc2C(=O)O)c1,-3,-54,8,6,26,13,.
O=C(COC(=O)c1ccccc1Oc1ccccc1)NCc1ccco1,-3,-26,.,1,52*,5,.
C/[N+]([O-])=C\C1C(=O)CCCC1=O,1,-36,14,-9,22,-114,.
COc1ccc2ccc(=O)oc2c1,-2,9,12,8,4,-1,.
COc1ccc(CCNC(=O)C23CCC(C)(C(=O)O2)C3(C)C)cc1OC (stereo not drawn),2,-14,10,-1,2,17,.
COc1cc2nc(Cl)nc(N3CCOCC3)c2cc1OC,-1,-16,5,8,3,69*,i
CCCCCCc1cc2cc(C(=O)OCC)c(=O)oc2cc1O,.,-5,21,8,3,+,.
Oc1cccc(Nc2nc(O)c(/C=C3\C=Nc4ccccc43)s2)c1,.,-55,0,73*,62*,88*,+
CC(NC(=O)Cn1nc(C(=O)O)c2ccccc2c1=O)C12CC3CC(CC(C3)C1)C2 (stereo not drawn),2,-4,6,-4,5,17,.
O=C(CSCc1ccc(Cl)cc1)N/N=C/c1ccco1,0,-44,13,6,2,27,.
COc1ccc(/C=N/NC(=O)Nc2cccc3nsnc23)cc1,-2,53*,-5,1,2,3,.
CC1(c2ccccc2)CC(C)(C)N2C(=O)/C(=C3\SC(=S)NC3=O)c3cccc1c32 (stereo not drawn),-9,93*,6,18,111*,94*,+
COc1cc(/C=C2\C(=O)N(c3ccc(S(N)(=O)=O)cc3)N=C2C)ccc1OC(=O)c1ccco1,-8,34,20,63,49,37,.
CCC(=O)Oc1ccc2c(C)c(Cl)c(=O)oc2c1,-3,4,.,-9,7,109*,.
Cc1ccc(CSc2nnc(SCC(=O)N/N=C/C=C/c3ccco3)s2)cc1,-2,-10,17,-4,18,0,.
Cc1ccc(C)c(N2CCN(C(=O)CN3C(=S)NC(C)(C)CC3C)CC2)c1 (stereo not drawn),-1,-35,5,-7,15,-80,.
COc1ccc(N=C2NC(=O)/C(=C\C=C\c3ccco3)S2)cc1,6,-36,20,-9,82*,88*,+
CCOc1cc(C2c3c(oc4ccccc4c3=O)C(=O)N2c2nccs2)ccc1O (stereo not drawn),.,56*,17,27,-31,85*,i
Cc1ccc(S(=O)(=O)C2(C(=O)Nc3ccc(C(C)C)cc3)CC2)cc1,-2,-1,-8,-7,11,19,.
O=C(NC(=O)c1ccccc1Cl)Nc1ccc(-c2cnco2)cc1,.,-64,20,48,-57,70*,i

# High-throughput results (PubChem)
